Laboratory results: PMC4929832 (Nature, 2016)

Columns and labels:
HIPK4 = HIPK4 (Homo sapiens, UniProt Q8NE63); assay: kinase panel; format: biochemical
AKT3 = AKT3 (Homo sapiens, UniProt Q9Y243); assay: kinase panel; format: biochemical
LATS2 = LATS2 (Homo sapiens, UniProt Q9NRM7); assay: kinase panel; format: biochemical
P70S6K1 = P70S6K1 (Homo sapiens, UniProt P23443); assay: kinase panel; format: biochemical
MELK = MELK (Homo sapiens, UniProt Q14680); assay: kinase panel; format: biochemical
JAK3 = JAK3 (Homo sapiens, UniProt P52333); assay: kinase panel; format: biochemical
PIM3 = PIM3 (Homo sapiens, UniProt Q86V86); assay: kinase panel; format: biochemical
PYK2 = PYK2 (Homo sapiens, UniProt Q14289); assay: kinase panel; format: biochemical
[1] = system: L858R/T790M/C797S mutant lung tumors (genetically engineered mice); assay: Mouse efficacy study, tumor volume by MRI; format: in vivo; conditions: EAI045 and cetuximab
Procedure, shortened: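 Transgenic lung tumors were induced at 6 weeks of age: exon19del/T790M mice by doxycycline diet, L858R/T790M/C797S mice by intranasal Ad-Cre. The test compound in 10% NMP/90% PEG-300 was given at 60 mg/kg daily by oral gavage. […] MRI ran at baseline and every 2 weeks, and tumor volume was quantified in 3D at 4 weeks. Cohorts were non-blinded and not randomized.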

CK1-GAMMA1 = CK1-GAMMA1 (Homo sapiens, UniProt Q9HCP0); assay: kinase panel; format: biochemical
[2] = target: Norepinephrine Transporter (Homo sapiens, UniProt P23975); assay: Norepinephrine Transporter assay; format: binding
FLT-4 = FLT-4 (Homo sapiens, UniProt P35916); assay: kinase panel; format: biochemical
FGFR2 = FGFR2 (Homo sapiens, UniProt P21802); assay: kinase panel; format: biochemical
FGFR2, sequence (P21802 22-821): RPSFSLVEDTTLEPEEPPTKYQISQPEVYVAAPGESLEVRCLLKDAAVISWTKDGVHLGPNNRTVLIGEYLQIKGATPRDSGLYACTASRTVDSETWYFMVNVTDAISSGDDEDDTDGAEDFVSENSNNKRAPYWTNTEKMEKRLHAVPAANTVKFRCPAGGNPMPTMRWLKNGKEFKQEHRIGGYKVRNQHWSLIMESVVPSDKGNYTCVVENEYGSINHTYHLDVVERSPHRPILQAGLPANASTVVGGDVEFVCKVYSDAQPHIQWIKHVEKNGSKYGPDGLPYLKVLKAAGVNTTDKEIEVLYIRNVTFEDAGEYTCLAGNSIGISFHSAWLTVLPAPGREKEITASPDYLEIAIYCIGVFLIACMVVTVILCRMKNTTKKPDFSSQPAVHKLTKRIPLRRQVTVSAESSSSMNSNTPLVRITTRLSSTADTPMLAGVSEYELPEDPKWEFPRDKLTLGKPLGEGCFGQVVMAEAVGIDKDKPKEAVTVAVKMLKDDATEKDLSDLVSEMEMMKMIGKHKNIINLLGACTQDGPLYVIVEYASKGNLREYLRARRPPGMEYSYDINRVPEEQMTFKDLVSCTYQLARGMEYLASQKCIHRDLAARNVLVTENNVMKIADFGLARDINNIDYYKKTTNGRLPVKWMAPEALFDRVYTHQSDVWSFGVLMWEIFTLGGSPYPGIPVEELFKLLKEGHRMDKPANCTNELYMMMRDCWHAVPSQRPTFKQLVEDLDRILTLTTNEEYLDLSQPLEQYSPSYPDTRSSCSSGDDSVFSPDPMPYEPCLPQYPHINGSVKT

SLK = SLK (Homo sapiens, UniProt Q9H2G2); assay: kinase panel; format: biochemical
EPH-A2 = EPH-A2 (Homo sapiens, UniProt P29317); assay: kinase panel; format: biochemical
SYK = SYK (Homo sapiens, UniProt P43405); assay: kinase panel; format: biochemical
H1 receptor = H1 receptor (Homo sapiens, UniProt P35367); assay: H1 receptor calcium assay; format: cell-based
CAMK1D = CAMK1D (Homo sapiens, UniProt Q8IU85); assay: kinase panel; format: biochemical
RSK4 = RSK4 (Homo sapiens, UniProt Q9UK32); assay: kinase panel; format: biochemical
RSK4, sequence (Q9UK32 whole entry): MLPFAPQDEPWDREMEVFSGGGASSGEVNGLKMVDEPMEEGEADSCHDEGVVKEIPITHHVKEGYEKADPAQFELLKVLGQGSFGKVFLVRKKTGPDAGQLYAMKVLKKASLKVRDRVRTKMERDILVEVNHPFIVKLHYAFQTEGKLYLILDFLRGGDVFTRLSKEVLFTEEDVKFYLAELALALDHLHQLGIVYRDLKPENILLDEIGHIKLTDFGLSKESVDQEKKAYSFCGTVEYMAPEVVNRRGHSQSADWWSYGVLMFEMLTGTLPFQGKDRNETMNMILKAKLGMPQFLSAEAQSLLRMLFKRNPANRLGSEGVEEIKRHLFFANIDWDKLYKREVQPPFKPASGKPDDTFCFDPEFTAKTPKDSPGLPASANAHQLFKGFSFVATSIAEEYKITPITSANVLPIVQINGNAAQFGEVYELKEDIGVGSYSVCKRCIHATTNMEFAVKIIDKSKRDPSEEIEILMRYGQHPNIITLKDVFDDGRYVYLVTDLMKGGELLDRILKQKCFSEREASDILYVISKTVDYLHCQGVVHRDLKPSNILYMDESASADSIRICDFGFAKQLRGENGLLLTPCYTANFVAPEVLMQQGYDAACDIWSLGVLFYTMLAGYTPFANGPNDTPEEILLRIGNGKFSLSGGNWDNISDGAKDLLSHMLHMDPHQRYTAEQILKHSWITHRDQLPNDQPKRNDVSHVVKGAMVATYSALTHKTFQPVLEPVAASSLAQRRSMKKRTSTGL

CK1-GAMMA3 = CK1-GAMMA3 (Homo sapiens, UniProt Q9Y6M4); assay: kinase panel; format: biochemical
CYP3A4 = CYP3A4 Induction Reporter Gene; format: cell-based; conditions: human, CYP3A4 induction reporter gene assay (cell line not given)
CK1-EPSILON = CK1-EPSILON (Homo sapiens, UniProt P49674); assay: kinase panel; format: biochemical
NEK6 = NEK6 (Homo sapiens, UniProt Q9HC98); assay: kinase panel; format: biochemical
NEK3 = NEK3 (Homo sapiens, UniProt P51956); assay: kinase panel; format: biochemical
NEK2 = NEK2 (Homo sapiens, UniProt P51955); assay: kinase panel; format: biochemical
CK1-GAMMA2 = CK1-GAMMA2 (Homo sapiens, UniProt P78368); assay: kinase panel; format: biochemical
BRK = BRK (Homo sapiens, UniProt Q13882); assay: kinase panel; format: biochemical
RET = RET (Homo sapiens, UniProt P07949); assay: kinase panel; format: biochemical
RET, sequence (P07949 29-1114): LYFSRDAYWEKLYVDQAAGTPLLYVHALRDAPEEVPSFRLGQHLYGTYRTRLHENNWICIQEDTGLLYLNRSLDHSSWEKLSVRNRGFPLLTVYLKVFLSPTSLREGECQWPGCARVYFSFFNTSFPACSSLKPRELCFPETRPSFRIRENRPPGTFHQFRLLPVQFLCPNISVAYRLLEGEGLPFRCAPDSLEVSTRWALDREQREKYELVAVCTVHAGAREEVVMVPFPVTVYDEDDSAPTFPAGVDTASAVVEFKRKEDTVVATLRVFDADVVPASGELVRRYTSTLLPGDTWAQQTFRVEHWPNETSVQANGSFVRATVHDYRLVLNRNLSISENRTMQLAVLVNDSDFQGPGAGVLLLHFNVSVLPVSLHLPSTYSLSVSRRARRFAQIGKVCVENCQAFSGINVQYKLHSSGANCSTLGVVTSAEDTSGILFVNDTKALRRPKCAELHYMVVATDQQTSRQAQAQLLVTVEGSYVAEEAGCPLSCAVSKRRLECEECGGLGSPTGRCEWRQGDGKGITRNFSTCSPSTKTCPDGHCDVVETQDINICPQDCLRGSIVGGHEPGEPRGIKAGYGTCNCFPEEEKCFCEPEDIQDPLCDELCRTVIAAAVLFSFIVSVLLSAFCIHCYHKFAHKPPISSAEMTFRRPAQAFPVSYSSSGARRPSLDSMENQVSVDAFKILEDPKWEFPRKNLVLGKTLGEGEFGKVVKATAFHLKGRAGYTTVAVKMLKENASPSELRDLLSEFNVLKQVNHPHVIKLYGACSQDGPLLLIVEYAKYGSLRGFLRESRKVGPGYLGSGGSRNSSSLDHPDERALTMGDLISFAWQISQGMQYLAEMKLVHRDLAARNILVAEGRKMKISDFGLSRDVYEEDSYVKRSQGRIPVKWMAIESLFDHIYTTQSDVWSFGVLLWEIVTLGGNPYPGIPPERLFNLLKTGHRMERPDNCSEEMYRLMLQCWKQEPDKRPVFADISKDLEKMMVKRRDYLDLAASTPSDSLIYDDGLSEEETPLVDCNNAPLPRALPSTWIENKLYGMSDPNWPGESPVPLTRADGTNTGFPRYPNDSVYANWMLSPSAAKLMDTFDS

COX-1 = COX-1 (Homo sapiens, UniProt P23219); assay: COX-1 assay; format: biochemical
COX-1, sequence (P23219 24-599): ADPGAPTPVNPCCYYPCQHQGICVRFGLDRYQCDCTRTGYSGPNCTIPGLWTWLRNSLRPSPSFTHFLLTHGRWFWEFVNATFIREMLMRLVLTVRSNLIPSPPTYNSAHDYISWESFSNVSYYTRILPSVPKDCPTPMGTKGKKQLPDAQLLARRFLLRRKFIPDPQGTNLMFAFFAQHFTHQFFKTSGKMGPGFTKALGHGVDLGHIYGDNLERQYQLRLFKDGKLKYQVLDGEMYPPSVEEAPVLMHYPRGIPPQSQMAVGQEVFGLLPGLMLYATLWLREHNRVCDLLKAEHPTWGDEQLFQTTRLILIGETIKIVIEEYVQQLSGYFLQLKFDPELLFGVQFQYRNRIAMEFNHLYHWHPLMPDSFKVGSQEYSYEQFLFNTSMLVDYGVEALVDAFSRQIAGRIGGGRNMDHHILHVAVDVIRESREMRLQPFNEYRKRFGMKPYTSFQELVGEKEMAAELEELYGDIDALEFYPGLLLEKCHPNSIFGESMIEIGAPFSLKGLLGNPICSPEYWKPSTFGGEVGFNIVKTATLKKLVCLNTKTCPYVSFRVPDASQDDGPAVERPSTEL

SRPK1 = SRPK1 (Homo sapiens, UniProt Q96SB4); assay: kinase panel; format: biochemical
KDR = KDR (Homo sapiens, UniProt P35968); assay: kinase panel; format: biochemical
TAOK2 = TAOK2 (Homo sapiens, UniProt Q9UL54); assay: kinase panel; format: biochemical
CDK3-CYCLINE = CDK3-CYCLINE (Homo sapiens, UniProt Q00526); assay: kinase panel; format: biochemical
CDK5-P25 = CDK5-P25 (Homo sapiens, UniProt Q00535); assay: kinase panel; format: biochemical
TRKA = TRKA (Homo sapiens, UniProt P04629); assay: kinase panel; format: biochemical
CAMK1A = CAMK1A (Homo sapiens, UniProt Q14012); assay: kinase panel; format: biochemical
CAMK1A, sequence (Q14012 whole entry): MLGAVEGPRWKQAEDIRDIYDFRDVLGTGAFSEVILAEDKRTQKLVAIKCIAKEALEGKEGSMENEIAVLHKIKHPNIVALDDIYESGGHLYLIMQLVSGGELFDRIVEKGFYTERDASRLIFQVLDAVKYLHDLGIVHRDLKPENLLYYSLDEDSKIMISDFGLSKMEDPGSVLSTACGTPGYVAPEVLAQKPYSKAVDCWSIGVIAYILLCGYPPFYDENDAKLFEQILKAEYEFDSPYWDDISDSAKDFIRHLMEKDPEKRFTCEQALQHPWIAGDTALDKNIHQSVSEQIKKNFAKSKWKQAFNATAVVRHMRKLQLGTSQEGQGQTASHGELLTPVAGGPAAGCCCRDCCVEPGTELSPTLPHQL

CDK5 = CDK5 (Homo sapiens, UniProt Q00535); assay: kinase panel; format: biochemical
CDK5, sequence (Q00535 whole entry): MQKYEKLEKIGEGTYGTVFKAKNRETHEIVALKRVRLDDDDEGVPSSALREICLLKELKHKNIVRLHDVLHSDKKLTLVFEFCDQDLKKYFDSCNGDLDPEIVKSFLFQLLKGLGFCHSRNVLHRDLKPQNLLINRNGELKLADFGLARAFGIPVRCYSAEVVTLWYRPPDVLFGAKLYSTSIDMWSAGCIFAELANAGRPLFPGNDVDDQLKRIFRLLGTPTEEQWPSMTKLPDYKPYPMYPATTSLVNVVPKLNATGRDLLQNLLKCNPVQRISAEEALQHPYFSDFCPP
CDK5, sequence (Q15078 whole entry partner): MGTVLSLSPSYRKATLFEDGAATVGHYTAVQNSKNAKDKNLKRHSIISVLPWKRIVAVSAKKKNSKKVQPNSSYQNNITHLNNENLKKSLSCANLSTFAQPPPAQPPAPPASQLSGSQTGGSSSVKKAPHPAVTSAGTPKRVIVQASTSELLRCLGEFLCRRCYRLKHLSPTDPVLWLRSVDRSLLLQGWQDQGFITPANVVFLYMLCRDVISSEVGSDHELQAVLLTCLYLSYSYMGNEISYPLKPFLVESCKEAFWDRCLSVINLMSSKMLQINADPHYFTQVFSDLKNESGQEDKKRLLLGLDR

CAMK4 = CAMK4 (Homo sapiens, UniProt Q16566); assay: kinase panel; format: biochemical
ALK2 = ALK2 (Homo sapiens, UniProt Q04771); assay: kinase panel; format: biochemical
CDK6-CYCLIND3 = CDK6-CYCLIND3 (Homo sapiens, UniProt Q00534); assay: kinase panel; format: biochemical

AKT3, sequence (Q9Y243 whole entry): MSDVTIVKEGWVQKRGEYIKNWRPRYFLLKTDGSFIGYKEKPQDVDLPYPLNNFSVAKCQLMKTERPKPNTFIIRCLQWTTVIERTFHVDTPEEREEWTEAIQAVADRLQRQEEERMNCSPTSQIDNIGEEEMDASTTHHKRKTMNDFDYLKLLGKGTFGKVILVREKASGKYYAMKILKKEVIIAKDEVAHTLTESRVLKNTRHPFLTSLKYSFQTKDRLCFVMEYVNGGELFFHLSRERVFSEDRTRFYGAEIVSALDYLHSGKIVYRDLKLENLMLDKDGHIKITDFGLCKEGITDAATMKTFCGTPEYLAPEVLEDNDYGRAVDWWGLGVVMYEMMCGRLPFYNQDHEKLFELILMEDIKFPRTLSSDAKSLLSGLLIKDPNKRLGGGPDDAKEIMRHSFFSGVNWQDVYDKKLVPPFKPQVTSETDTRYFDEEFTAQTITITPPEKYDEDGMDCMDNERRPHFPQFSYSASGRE

inhibition at 1 µM (HIPK4): 0% | inhibition at 1 µM (AKT3): 0% | inhibition at 1 µM (LATS2): 2% | inhibition at 1 µM (P70S6K1): 0% | inhibition at 1 µM (MELK): 0% | inhibition at 1 µM (JAK3): 0% | inhibition at 1 µM (PIM3): 1% | inhibition at 1 µM (PYK2): 4% | inhibition at 1 µM (CK1-GAMMA1): 2% | IC50 [2]: > 30 µM | inhibition at 1 µM (FLT-4): 1% | inhibition at 1 µM (FGFR2): 1% | inhibition at 1 µM (SLK): 0% | inhibition at 1 µM (EPH-A2): 7% | inhibition at 1 µM (SYK): 0% | IC50 (H1 receptor): > 30 µM | inhibition at 1 µM (CAMK1D): 0% | inhibition at 1 µM (RSK4): 0% | inhibition at 1 µM (CK1-GAMMA3): 6% | IC50 (CYP3A4): > 10 µM | inhibition at 1 µM (CK1-EPSILON): 0% | inhibition at 1 µM (NEK6): 0% | inhibition at 1 µM (NEK3): 0% | inhibition at 1 µM (NEK2): 2% | inhibition at 1 µM (CK1-GAMMA2): 0% | inhibition at 1 µM (BRK): 0% | inhibition at 1 µM (RET): 0% | IC50 (COX-1): > 30 µM | inhibition at 1 µM (SRPK1): 0% | inhibition at 1 µM (KDR): 0% | inhibition at 1 µM (TAOK2): 0% | inhibition at 1 µM (CDK3-CYCLINE): 0% | inhibition at 1 µM (CDK5-P25): 0% | inhibition at 1 µM (TRKA): 0% | inhibition at 1 µM (CAMK1A): 0% | inhibition at 1 µM (CDK5): 0% | inhibition at 1 µM (CAMK4): 1% | inhibition at 1 µM (ALK2): 0% | inhibition at 1 µM (CDK6-CYCLIND3): 2%
SMILES: O=C(Nc1nccs1)C(c1cc(F)ccc1O)N1Cc2ccccc2C1=O (stereo not shown) [EAI045, 2-(5-fluoro-2-hydroxyphenyl)-2-(1-oxo-2,3-dihydro-1H-isoindol-2-yl)-N-(1,3-thiazol-2-yl)acetamide]
tumor response [1]: marked tumor shrinkage
